# Diaphorase inh – inhibits diaphorase or chemically oxidizes, flagging diaphorase assay artifacts | diaphorase resazurin-to-resorufin fluorescence, NADH, 16 min; bacterial (C. kluyveri) enzyme, not human | inhibition, % at 20 µM | 190,000 tested, 0.69% active | AID 1217;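 active means primary screen inhibition at 20 µM above a set limit, cut at about 50% in these data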;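 further: plate controls were DMSO with full reaction for no effect and wells lacking NADH for full effect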
#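 material = Clostridium kluyveri diaphorase enzyme | amount = 0.14 U/mL diaphorase, enzyme working solution | schedule = incubation 16 min, room temperature | detection = fluorescence of resorufin formed from resazurin, Ex 544/Em 590 nm | benchmarks = positive control minus NADH, DMSO neutral control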
# ABCB1 inh – human ABCB1 inhibition, ABCG2 as counter-screen; P08183; CCRF-Adr cells, JC-1 efflux, flow cytometry; inhibition, % at 6.6 µM; 190,000 tested, 0.067% active; AID 1326; in the data active means inhibition above about 40%;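 further: 0% = vehicle and 100% = reference inhibitor; higher value means more JC-1 retained so stronger ABCB1 efflux block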
# HMGR II inh – blocks class II HMG-CoA reductase of Enterococcus faecalis; purified E. faecalis HMGR, NADPH absorbance 340 nm kinetic; inhibition, % at 10 µM; 190,000 tested, 0.41% active; AID 1066;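 active means inhibition above a set limit, the median over all tested compounds plus 3 SD, cut at about 9.5% in these data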;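 further: enzyme runs in reverse so mevalonate oxidation gives rising NADPH absorbance; 0% = complete reaction with DMSO and 100% = background rate lacking mevalonate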
# Diaphorase act – diaphorase activation or chemical reduction counter-screen | Diaphorase/resazurin coupled assay, resorufin fluorescence, 16 min; active compounds read high; 1 = vehicle wells, 0 = NADH-free wells | activation factor at 20 µM | 190,000 tested, 0.005% active | AID 1229;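 active means diaphorase activity raised at least twofold by the compound at 20 µM; inactive means activation factor below 2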
#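 Test system: Clostridium kluyveri diaphorase, purified enzyme. Buffer or medium: 50 mM HEPES pH 7.4 buffer plus MgCl2 and Tween 20. Also added: 0.114 mM NADH and 0.1 mM resazurin, final amounts. Dosing: compound 20 µM once, DMSO 1%. Schedule: 16 min enzyme reaction, ambient temperature. Detection: fluorescence of resorufin, 544 nm excitation, 590 nm emission.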
# ABCG2 block – human ABCG2 inhibition, ABCB1 as counter-screen; Q9UNQ0; IgMXP3 cells, JC-1 efflux, flow cytometry; inhibition, % at 6.6 µM; 190,000 tested, 0.1% active; AID 1325;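 active means inhibition above 80%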;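 further: 0% = DMSO and 100% = nicardipine control wells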
#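 System: two drug-resistant human cell lines, ABCG2 and ABCB1; controls: nicardipine high and DMSO low controls; times: 10 min exposure at 25 °C with rotation, no wash; detection: flow cytometry of retained JC-1 fluorescence; read-out basis: percent efflux inhibition, scaled nicardipine 100% to DMSO 0%; doses: one concentration, 6.6 µM final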
# NCF1 inh – p47phox (human) inhibition | inhibition, % at 24.7 µM | AID 1274 | 220,000 tested, 0.53% active | p47phox/p22phox peptide binding, fluorescence polarization, 2 h;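 active means inhibition above about 30%, limit read from the data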;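 further: 0% = p47phox with labelled peptide and 100% = labelled peptide alone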
# Target sequence (P14598 whole entry, looked up): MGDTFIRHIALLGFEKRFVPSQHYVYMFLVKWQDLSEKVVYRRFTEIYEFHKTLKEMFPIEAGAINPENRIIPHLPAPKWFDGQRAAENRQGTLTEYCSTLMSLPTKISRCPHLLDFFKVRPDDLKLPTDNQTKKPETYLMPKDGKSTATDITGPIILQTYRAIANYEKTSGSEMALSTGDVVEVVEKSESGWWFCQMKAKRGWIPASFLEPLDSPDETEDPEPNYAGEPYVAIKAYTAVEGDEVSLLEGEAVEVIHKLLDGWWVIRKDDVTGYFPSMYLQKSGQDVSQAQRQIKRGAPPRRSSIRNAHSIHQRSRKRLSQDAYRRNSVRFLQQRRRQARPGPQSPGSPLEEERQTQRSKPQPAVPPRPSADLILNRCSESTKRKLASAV
# Numbers without * were called inactive; . = no result shown; ! = not confirmed by another sample. Sampled rows, rich in hits. Any-hit rate of the full collection: about 1.6%.
SMILES,Diaphorase inh,ABCB1 inh,HMGR II inh,Diaphorase act,ABCG2 block,NCF1 inh
CC(=O)Nc1ccc(Oc2ccc([N+](=O)[O-])cc2Cl)cc1,2,1,1,1,4,3
CCOC(=O)Cn1c(=O)cnc2ccccc21,12,1,-6,0.9,4,32*
Cc1[nH]c2ccccc2c1C(=O)CSc1ccccc1,25,0,-3,0.7,11,-16
O=c1c(OC2OC(CO)C(O)C(O)C2OC2OC(CO)C(O)C(O)C2O)c(-c2ccc(O)cc2)oc2cc(O)cc(O)c12 (stereo unspecified),.,.,.,.,.,12
Cn1nc(C(=O)NCCN2CCOCC2)c2ccccc2c1=O,-1,-3,-8,1,-2,-4
CN1CCN(CCCNC(=O)Cn2ncc3c4ccccc4n(C)c3c2=O)CC1,4,1,-6,1,3,-2
NC(=O)c1cc(-c2ccccc2)nc(N2CCOCC2)n1,2,0,-1,1,1,-9
CCCc1cc(=O)n2[nH]cnc2n1,9,0,-1,0.9,0,32*
CCn1ncc([N+](=O)[O-])c1C(=O)N1CCCC1,7,0,1,0.9,2,-1
O=C1/C(=C/c2ccncc2)N=C2CCCCCN12,.,.,.,.,.,-9
CN1CCN(S(=O)(=O)c2ccc(N3CCN(S(=O)(=O)/C=C/c4ccccc4)CC3)nc2)CC1,5,1,2,1,3,40*
CCCCN(CC)c1nc(N)c(C#N)c(CC#N)c1C#N,4,0,-3,1,0,-34
COc1cc2c(cc1OC)C1=C(C#N)CC/C(=N\S(=O)(=O)c3cccc(Cl)c3)N1CC2,61*,3,-7,0.4,8,-29
CN1C(=O)/C(=C/c2cc3c(cc2Br)OCO3)NC1=S,15,-1,-2,0.9,-2,-8
CCOC(=O)C1=C(O)c2ccccc2C(=O)/C1=C\c1ccc(CC)cc1,33,2,-4,0.7,5,56*
COc1ccc(C(=O)NCC(=O)OCC(=O)N(C)c2ccccc2)cc1,.,.,.,.,.,-21
Cn1c(SCC(=O)N2CCCC2=O)nnc1-c1ccccc1F,5,0,19*,0.9,1,1
O=C(c1ccc(F)cc1)N1CCC(O)(c2cccnc2)CC1,22,1,-2,0.8,1,2
CN1CCN(C2=Nc3ccccc3Oc3ccc(Cl)cc32)CC1,12,1,-14,0.9,2,38*!
COc1cc(/C=C(\C#N)c2nc3ccccc3[nH]2)cc(OC)c1O,51*,0,-10,0.5,4,-222
COc1ccc(OC)c(-c2c3cc(O)c(=O)cc-3oc3cc(O)c(O)cc23)c1,88*,-1,-2,0.1,-20,-246
Cc1ccc(C)c(N=C2CCCN2Cc2ccccc2)c1C#N,2,1,13*,1,10,-7
Cc1ccc(OCC(=O)Nc2sc3c(c2C#N)CC(C)(C)NC3(C)C)cc1,7,1,-1,0.9,3,-8
CC(Sc1nc2cc(Cl)ccc2s1)C(=O)Nc1cccc(S(=O)(=O)N2CCOCC2)c1 (stereo unspecified),66*,0,2,0.3,2,-25
O=C(CN(C1CCCCC1)S(=O)(=O)c1ccccc1)NCc1ccco1,6,3,-3,0.9,12,4
SMILES,Diaphorase inh,ABCB1 inh,HMGR II inh,Diaphorase act,ABCG2 block,NCF1 inh
O=C1c2ccccc2C(=O)C1c1ccc2ccccc2n1,10,1,15*,0.9,26,-7
O=C(Nc1ccc2c(c1)OCCO2)c1c(F)c(F)c(F)c(F)c1F,9,0,0,0.9,7,63*
COc1ccc(Cl)cc1C(=O)C1CCCN(Cc2cnc(N3CCOCC3)s2)C1 (stereo unspecified),4,1,-2,1,1,47*
CCOc1ccc(NC(=S)Nc2ccc3nsnc3c2)cc1,54*,0,2,0.5,0,-10
COc1ccc2[nH]c(=O)c(CN(C(=O)c3ccco3)C(C)C)cc2c1,.,.,.,.,.,-7
COc1cccc(/C=N/N2CCOCC2)c1O,20,1,1,0.8,12,-2
Cc1cc(/C=C2\SC(=S)N(Cc3ccco3)C2=O)c(C)n1-c1cccnc1,22,35,0,0.8,46,-153
O=C(Nc1ccc(F)cc1)N(CCCN1CCOCC1)Cc1cc2cc3c(cc2[nH]c1=O)OCO3,21,0,-1,0.8,13,-4
Cc1ccc(-c2nn(-c3ccccc3)cc2C2CC(c3ccccc3)=NN2C(=O)CCC(=O)O)cc1 (stereo unspecified),.,.,.,.,.,-16
O=S(=O)(c1ccc2nc(-c3ccco3)c(-c3ccco3)nc2c1)N1CCOCC1,67*,0,-7,0.3,0,-3
Cc1nnc(SC/C=C/c2ccccc2)n(N)c1=O,-9,0,9.8*,1.1,1,2
O=C(CCCN1C(=O)/C(=C\c2cccs2)SC1=S)Nc1ccccn1,14,1,14*,0.9,16,-62
Cc1ccc(C(=O)NN2C(=O)C3C4C=CC(C5CC45)C3C2=O)cc1 (stereo unspecified),9,0,11*,0.9,1,-3
COc1ccc(C(=O)NNC(=O)CCC(=O)Nc2cc(C)on2)cc1,26,0,-6,0.7,1,-1
O=C(O)C1Nc2c(O)cccc2C2C=CCC12 (stereo unspecified),78*,-1,8,0.2,-17,2
Cn1cccc1/C=N/n1c(-c2ccc(Cl)cc2)n[nH]c1=S,28,0,-2,0.7,-1,1
O=C(Cc1ccc(-c2ccccc2)cc1)NCc1ccccc1,6,0,0,0.9,2,-13
CN(C1=C(NC(=O)c2ccccc2)C(=O)c2ccccc2C1=O)C1CCS(=O)(=O)C1 (stereo unspecified),59*,3,-2,0.4,11,-7
COc1ccc2cc(C(=O)NCC(=O)O)sc(=O)c2c1OC,7,1,-1,0.9,6,-7
C=CCNC(=O)NC(=O)COC(=O)/C(C#N)=C/c1cc(C)n(CC(C)C)c1C,13,1,-7,0.9,3,-4
O=[N+]([O-])c1c(NCCCO)cc(N2CCN(Cc3ccc4c(c3)OCO4)CC2)c2nonc12,36,1,-2,0.6,13,-17
O=C(O)C1CCN(c2ccc(S(=O)(=O)N3CCOCC3)cc2[N+](=O)[O-])CC1,-4,0,0,1,0,69*
CCN(Cc1ccncc1)C(=O)CCc1nnc(CCC2CCCCC2)o1,-10,-2,12*,1.1,-6,-13
